From PMC5892705 (Science signaling, 2017)
Read-outs that look alike come from different tables or passages of the source.

Assays:
[1] = biological target: human V1aR; conditions: read-out: Ki at human V1aR, cited from earlier work
[2] = tested on: OT, V1a, V1b, V2 receptors; conditions: cited from earlier work
[3] = tested on: OT, V1a, V1b, V2 receptors; conditions: cited from earlier work; remark: listed apart in the source
[4] = tested on: OT, V1a, V1b, V2 receptors; conditions: cited from earlier work; remark: listed apart in the source
[5] = biological target: rat OTR; conditions: read-out: Ki at rat OTR; ref Chini et al.([38]); cited from earlier work
[6] = biological target: rat V1bR; conditions: read-out: Ki at rat V1bR; ref Chini et al.([38]); cited from earlier work
[7] = biological target: rat V2R; conditions: read-out: Ki at rat V2R; ref Chini et al.([38]); cited from earlier work
[8] = biological target: rat V1aR; conditions: read-out: Ki at rat V1aR; ref Chini et al.([38]); cited from earlier work
[9] = biological target: human V1bR; conditions: read-out: Ki at human V1bR; ref Chini et al.([38]); cited from earlier work
[10] = biological target: human V2R; conditions: read-out: Ki at human V2R; ref Chini et al.([38]); cited from earlier work
[11] = biological target: mouse V2R; conditions: read-out: Ki at mouse V2R; ref Chini et al.([38]); cited from earlier work
[12] = Human serum stability assay; format: in vitro ADME
In short: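 Peptides were spiked into human serum. Aliquots were withdrawn at 1, 2, 3, 4, 12, 24 and 48 h and analysed by RP-HPLC and LCMS.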

[13] = biological target: T1, human OTR (Homo sapiens, UniProt P30559); conditions: read-out: Ki at human OTR; ref Chini et al.([38]); cited from earlier work
T1 sequence (P30559 1-389): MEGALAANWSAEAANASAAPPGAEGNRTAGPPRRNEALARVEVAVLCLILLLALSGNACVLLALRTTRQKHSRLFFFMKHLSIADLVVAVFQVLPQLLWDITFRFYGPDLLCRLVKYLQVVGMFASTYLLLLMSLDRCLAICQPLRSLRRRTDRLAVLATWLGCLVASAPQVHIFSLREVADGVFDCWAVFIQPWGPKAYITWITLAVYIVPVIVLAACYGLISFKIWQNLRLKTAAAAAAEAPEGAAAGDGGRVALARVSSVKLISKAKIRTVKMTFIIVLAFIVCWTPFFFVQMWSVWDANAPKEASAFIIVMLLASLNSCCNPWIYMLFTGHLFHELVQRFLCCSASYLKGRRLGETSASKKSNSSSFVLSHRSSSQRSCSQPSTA

[14] = mouse, ref [37], [38], [41], [48], [49], [63], [96]–[99]
[15] = rat, ref [37], [38], [41], [48], [49], [63], [96]–[99]
[16] = human, ref [37], [38], [41], [48], [49], [63], [96]–[99]

In the case of “[Phe2,Ile3,Hgn4,Orn(iPr)8]-VP [FE 202158]”, the Ki ([1]; selective agonist, ref [100], [101]) is given as 4.4 nM.

In the case of Atosiban, the Selectivity [2, 14] is listed as “OT selective”, the Selectivity [3, 15] is listed as “unselective” and the Selectivity [4, 16] is listed as “V1a preference”.

For [Thr4,Gly7]-OT [T4G7-OT], the Selectivity [2, 14] is given as “OT selective”, the Selectivity [3, 15] is given as “OT selective” and the Ki [5] is given as 1 nM. For the same compound, the Selectivity [4, 16] was “OT preference”.

For d[Leu4, Lys8]-VP, the Ki [6] is listed as 1.2 nM.

In the case of dDAVP, the Ki [7] is given as 0.3 nM.

In the case of d(CH2)5[Tyr(Me)2]-AVP, the Ki [8] is given as 0.7 nM.

For `COc1ccc(S(=O)(=O)N2c3ccc(Cl)cc3[C@](O)(c3ccccc3Cl)[C@@H]2C(=O)N2CCC[C@H]2C(N)=O)cc1OC` [SR49059], the Ki ([1]; ref Chini et al.([38])) is listed as 0.9 nM.

In the case of [Hmp1,Phe2,Ile3,Hgn4,Dab8]-VP [F-180], the Selectivity [3, 15] is given as “unselective”, the Ki ([1]; ref Chini et al.([38])) is given as 11.7 nM and the Selectivity [4, 16] is given as “V1a preference”.

In the case of `N=C(N)NCCC[C@H](NC(=O)[C@@H]1CCCN1C(=O)[C@@H]1CSSC[C@H](N)C(=O)N[C@@H](Cc2ccc(O)cc2)C(=O)N[C@@H](Cc2ccccc2)C(=O)N[C@@H](CCC(N)=O)C(=O)N[C@@H](CC(N)=O)C(=O)N1)C(=O)NCC(N)=O` [AVP, arginine-vasopressin], the Selectivity [2] is listed as “unselective”, the Selectivity [3] is listed as “unselective” and the Selectivity [4] is listed as “unselective”.

For d(CH2)5[D-Ile2,Ile4,Tyr9]-AVP, the Ki ([1]; ref Chini et al.([38])) is listed as 3.7 nM.

For d[Cha4]-AVP, the Ki [9] is given as 1.2 nM, the Selectivity [3, 15] is given as “unselective” and the Selectivity [4, 16] is given as “V1b selective”.

In the case of `COc1ccc(S(=O)(=O)N2c3ccc(Cl)cc3[C@](O)(c3ccccc3Cl)[C@@H]2C(=O)N2CCC[C@H]2C(N)=O)cc1OC` [SR49049], the Ki [8] is given as 2.2 nM.

For `CCOc1ccc2c(c1)C1(CCC(OCCN3CCOCC3)CC1)C(=O)N2S(=O)(=O)c1ccc(C(=O)NC(C)(C)C)cc1OC` (stereo not shown) [SR121463], the Ki [10] is listed as 4.1 nM, the Ki [7] is listed as 1.5 nM and the Ki [11] is listed as 11.2 nM.

`CC[C@H](C)[C@@H]1NC(=O)[C@H](Cc2ccc(O)cc2)NC(=O)[C@@H](N)CSSC[C@@H](C(=O)N2CCC[C@H]2C(=O)N[C@@H](CC(C)C)C(=O)NCC(N)=O)NC(=O)[C@H](CC(N)=O)NC(=O)[C@H](CCC(N)=O)NC1=O` [OT, Oxytocin] gave a half-life [12] of 12 h.

In the case of `CCN(Cc1cccnc1)C(=O)c1ccc(Cl)c(C2(C)C(=O)N(Cc3ccc(OC)cc3OC)c3ccc(Cl)cc32)c1` (stereo not shown) [SSR126768], the Ki [13] is listed as 0.9 nM.
